Results gathered from unrelated publications.
Target: Dual specificity mitogen-activated protein kinase kinase 1 (MAP2K1, Homo sapiens, UniProt Q02750)

SMILES	test	conditions	endpoint	value
CC(C)CC(=O)N1CCc2nc(-c3ccc(Br)cc3)nc(N(C)Cc3ccccc3)c2C1	cell-free assay, competition with immobilised ligand	0.1 µM	remaining binding	100%
COc1cc(/C=C/C(=O)CC(=O)/C=C/c2ccc(O)c(OC)c2)ccc1O	enzyme activity, inhibitor	1 µM	activity vs control	93%
Cn1cnc(Br)c1C1=CN(c2ncnc3[nH]cnc23)CCS1	enzyme activity, inhibitor, radiometric	50 nM	inhibition	17.1%
CCCOc1ccc([C@H]2[C@H](C(=O)O)[C@@H](c3ccc4c(c3)OCO4)CN2CC(=O)Nc2c(CC)cccc2CC)cc1	cell-free assay, competition with immobilised ligand	1 µM	remaining binding	66%
O=C(CSc1nc2nccnc2c(=O)n1CCc1ccccc1)Nc1nccs1	enzyme activity, inhibitor	10 µM	inhibition	-2%
CN(C(=O)c1ccccc1)c1cc(N(C)c2ccc3c(c2)CCc2ccc(C(=O)NCCN4CCOCC4)cc2C3=O)ccc1F	cell-free assay, competition with immobilised ligand	1 µM	remaining binding	100%
CCN(CC)CCNC(=O)c1c(C)[nH]c(/C=C2\C(=O)Nc3ccc(F)cc32)c1C	enzyme activity, inhibitor	1 µM	remaining activity	44%
CN(C)C1CCN(CC#Cc2nn(C3CCCC3)c3nc(NCc4ccccc4)ncc23)C1 (stereo not drawn)	enzyme activity, inhibitor, FRET	0.1 µM	inhibition	9%
Nc1cnc(N2CCc3cc(S(=O)(=O)Nc4c(F)cc(Cl)cc4F)cc(N4CCCC4=O)c32)nc1	cell-free assay, competition with immobilised ligand	1 µM	remaining binding	100%
CNCc1ccc(-c2cc(-c3nc(-c4ccc(S(=O)(=O)C(C)C)cc4)cnc3N)on2)cc1	enzyme activity, inhibitor	2 µM	inhibition	6%
CCN(CC)Cc1cc(Nc2ccnc3cc(Cl)ccc23)ccc1O	cell-free assay, competition with immobilised ligand	10 µM	remaining binding	96%
COc1cc(Nc2cnc(C#N)c(O[C@H](C)CN(C)C)n2)ncc1-c1cnn(C)c1	enzyme activity, inhibitor, radiometric	1 µM	remaining activity	80%
COc1cccc(-c2cc(=O)c3ccccc3o2)c1N	cell-free assay	0.5 µM	remaining signal	69.1%
O=C(Nc1ccc(Oc2ccc(F)cc2)cc1)N1CCc2ncccc2[C@H]1c1ccc(F)cc1	cell-free assay, competition with immobilised ligand	1 µM	remaining binding	98%
CC(C)(C)c1nc(-c2cccc(NS(=O)(=O)c3c(F)cccc3F)c2F)c(-c2ccnc(N)n2)s1	enzyme activity, inhibitor, radiometric	1 µM	remaining activity	94%
CNC(=O)c1cc(Oc2ccc(NC(=O)Nc3ccc(Cl)c(C(F)(F)F)c3)cc2)ccn1	enzyme activity, inhibitor	0.3 µM	inhibition	0%
C=CC(=O)Nc1cc(Nc2nccc(Nc3cc(Cl)c(F)cc3C(C)(C)O)n2)c(OC)cc1N1CC[C@@H](N(C)C)C1	enzyme activity, inhibitor	1 µM	inhibition	21%
FC(F)(F)Oc1cccc(-c2cnc3ccc(-c4ccncc4)nn23)c1	enzyme activity, inhibitor, radiometric	1 µM	activity vs control	79%

SMILES	test	conditions	endpoint	value
CCOc1cc(-c2nncn2C)ccc1Nc1ncc2cc(C)nc(NCC(C)(C)C)c2n1	enzyme activity, inhibitor, FRET	1 µM	inhibition	16%
CCCS(=O)(=O)Nc1ccc(F)c(C(=O)c2c[nH]c3ncc(-c4ccc(Cl)cc4)cc23)c1F	enzyme activity, inhibitor	1 µM	inhibition	< 10%
CSc1cccnc1N1CCN(Cc2nc3ccccc3[nH]2)CC1	cell-free assay, competition with immobilised ligand	1 µM	remaining binding	79%
Nc1nc(Nc2ccc(S(N)(=O)=O)cc2)nn1C(=O)c1c(F)cccc1F	cell-free assay	0.5 µM	remaining signal	93.9%
Cc1ccc(Nc2nccc(N(C)c3ccc4c(C)n(C)nc4c3)n2)cc1S(N)(=O)=O	enzyme activity, inhibitor	10 µM	inhibition	1%
Cc1ccc(NC(=O)c2ccc(C)c(C(F)(F)F)c2)cc1C#Cc1nn(C2CCC(O)CC2)c2ncnc(N)c12 (stereo not drawn)	cell-free assay	10 µM	remaining signal	34%
Cc1ccc(C(=O)Nc2ccc(CN3CCN(C)CC3)c(C(F)(F)F)c2)cc1C#Cc1cnc2cccnn12	enzyme activity, inhibitor	23.5 nM	remaining activity	100%
Cc1[nH]c(/C=C2\C(=O)Nc3ccc(F)cc32)c(C)c1C(=O)N[C@H]1CCN(C(=O)N(C)C)C1	enzyme activity, inhibitor	1 µM	remaining activity	59%
CCCOc1ccc(OC)c(F)c1C(=O)c1ccc(C(=O)N[C@@H]2CNC[C@H]2NC(=O)c2ccc3[nH]ncc3c2)cc1	enzyme activity, inhibitor	10 µM	remaining activity	101%
CN(c1ncccc1CNc1nc(Nc2ccc3c(c2)CC(=O)N3)ncc1C(F)(F)F)S(C)(=O)=O	enzyme activity, inhibitor	1 µM	inhibition	77.1%
CNC(=O)Nc1ccc2c(c1)CC[C@@]21OC(=O)N(CC(=O)N(Cc2ccc(F)cc2)[C@@H](C)C(F)(F)F)C1=O	cell-free assay, competition with immobilised ligand	1 µM	remaining binding	85%
Nc1nc(NC2CCCCC2)sc1C(=O)c1ccccc1	enzyme activity, inhibitor	10 µM	remaining activity	68%
Cc1sc(C(=O)NC2COC2)cc1-n1cc(NC(=O)Nc2c(F)cccc2Cl)cn1	enzyme activity, inhibitor	10 µM	remaining activity	95.5%
COc1cc2ncnc(Nc3ccc(Oc4ccccc4)cc3C)c2cc1OC	enzyme activity, inhibitor	1 µM	inhibition	11%
CCN(CC)CCNC(=O)c1c(C)[nH]c(/C=C2\C(=O)Nc3ccc(F)cc32)c1C	enzyme activity, inhibitor	0.3 µM	inhibition	36%
O=C1Nc2ccc(Cl)cc2C1=Cc1cc(Cl)c(O)c(Cl)c1	cell-free assay	0.5 µM	remaining signal	96.8%
CNCc1ccccc1-c1csc([C@H](C)Nc2nc(C)nc3cc(OC)c(OC)cc23)c1	cell-free assay, competition with immobilised ligand	1 µM	remaining binding	100%
Oc1cccc(-c2nc(N3CCOCC3)c3oc4ncccc4c3n2)c1	enzyme activity, inhibitor	10 µM	remaining activity	105%
